Experimental data: ChEMBL document CHEMBL1124947, “Cationic antiprotozoal drugs. Trypanocidal activity of 2-(4'-formylphenyl)imidazo[1,2-a]pyridinium guanylhydrazones and related derivatives of quaternary heteroaromatic compounds” (J Med Chem, 1990)

Assays:
Type in all cases: functional
Mus musculus [1] = experiment: Trypanocidal Activity at I.C.E. value 0.74 when administered subcutaneously.
Outline: (§1)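 Mice, in groups of five per dose, were given a standard inoculum of blood-stage T. rhodesiense that is lethal to all untreated controls, then dosed subcutaneously. Usually 11 dose levels were used (2^n × 0.42 mg/kg).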

Mus musculus [2] = experiment: Trypanocidal Activity at I.C.E. value 0.60 when administered subcutaneously.; outline: as §1
Mus musculus [3] = experiment: Trypanocidal Activity at I.C.E. value 0.61 when administered perorally.
Mus musculus [4] = experiment: Trypanocidal Activity at I.C.E. value 0.94 when administered subcutaneously.; outline: as §1
Mus musculus [5] = experiment: Trypanocidal Activity at I.C.E. value 0.63 when administered perorally.
Mus musculus [6] = experiment: Trypanocidal Activity at I.C.E. value 0.57 when administered subcutaneously.; outline: as §1
Mus musculus [7] = experiment: Trypanocidal Activity at I.C.E. value 0.56 when administered perorally.
[8] = tested on: Trypanosoma brucei rhodesiense; experiment: In Vitro measurement of inhibition of Leucine uptake in cell culture of Trypanosoma rhodesiense.; conditions: read-out: ID50 (the source's name)
Outline: (§2)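 Trypanosomes harvested from infected rats, cultured 3 h with several concentrations of drug, usually 0.1–100 µg/mL. Radiolabeled L-leucine uptake measured. ID50 is the concentration in µg/mL giving 50% inhibition of incorporation.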

[9] = tested on: Trypanosoma brucei rhodesiense; experiment: In Vitro measurement of inhibition of thymidine uptake in cell culture of Trypanosoma rhodesiense.; conditions: read-out: ID50 (the source's name)
Outline: (§3)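 Parasites harvested from infected rats and incubated 3 h across a drug concentration series, usually 0.1–100 µg/mL. Incorporation of radiolabeled thymidine measured. ID50 is the concentration (µg/mL) producing 50% inhibition.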

Mus musculus [10] = experiment: Trypanocidal Activity at I.C.E. value 0.41 when administered subcutaneously.
Outline: (§4)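 Blood-stage T. rhodesiense infection came from a standard inoculum lethal to all untreated mice. Drug was given by subcutaneous injection to groups of five mice. Survival beyond 30 days counted as cure. […] Sub-curative doses scored 0, and data were normalized at each dose.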

Mus musculus [11] = experiment: Trypanocidal Activity at I.C.E. value 0.40 when administered perorally.
Mus musculus [12] = experiment: Trypanocidal Activity at I.C.E. value 0.84 when administered subcutaneously.; outline: as §1
Mus musculus [13] = experiment: Trypanocidal Activity at I.C.E. value 0.54 when administered subcutaneously.; outline: as §4
Mus musculus [14] = experiment: Trypanocidal Activity at I.C.E. value 0.48 when administered perorally.
Mus musculus [15] = experiment: Trypanocidal Activity at I.C.E. value 0.49 when administered subcutaneously.; outline: as §4
Mus musculus [16] = experiment: Trypanocidal Activity at I.C.E. value 0.66 when administered subcutaneously.; outline: as §1
Mus musculus [17] = experiment: Trypanocidal Activity at I.C.E. value 0.49 when administered perorally.
Mus musculus [18] = experiment: Trypanocidal Activity at I.C.E. value 0.63 when administered subcutaneously.; outline: as §1
Mus musculus [19] = experiment: Trypanocidal Activity at I.C.E. value 0.17 when administered perorally.
Mus musculus [20] = experiment: Trypanocidal Activity at I.C.E. value 0.15 when administered perorally.
Mus musculus [21] = experiment: Trypanocidal Activity at I.C.E. value 0.30 when administered subcutaneously.; outline: as §4
Mus musculus [22] = experiment: Trypanocidal Activity at I.C.E. value 0.79 when administered subcutaneously.; outline: as §1
[23] = tested on: Trypanosoma brucei rhodesiense; experiment: In Vitro measurement of inhibition of thymidine uptake in cell culture of Trypanosoma rhodesiense; conditions: read-out: ID50 (the source's name); outline: as §3
[24] = tested on: Trypanosoma brucei rhodesiense; experiment: In Vitro measurement of inhibition of leucine uptake in cell culture of Trypanosoma rhodesiense; conditions: read-out: ID50 (the source's name); outline: as §2
Mus musculus [25] = experiment: Trypanocidal Activity at I.C.E. value 0.55 when administered subcutaneously.; outline: as §1
Mus musculus [26] = experiment: Trypanocidal Activity at I.C.E. value 0.4 when administered perorally.
Mus musculus [27] = experiment: Trypanocidal Activity at I.C.E. value 0.47 when administered subcutaneously.; outline: as §4
Mus musculus [28] = experiment: Trypanocidal Activity at I.C.E. value 0.06 when administered perorally.
Mus musculus [29] = experiment: Trypanocidal Activity at I.C.E. value 0.24 when administered subcutaneously.; outline: as §4
Mus musculus [30] = experiment: Trypanocidal Activity at I.C.E. value 0.47 when administered perorally.
Mus musculus [31] = experiment: Trypanocidal Activity at I.C.E. value 0.48 when administered subcutaneously.; outline: as §4
Mus musculus [32] = experiment: Trypanocidal Activity at I.C.E. value 0.36 when administered subcutaneously.

SMILES: C[n+]1c(/C=C/c2ccc(/C=N/NC(=N)N3CCCC3)cc2)cn2ccccc21.Cc1ccc(S(=O)(=O)O)cc1.Cc1ccc(S(=O)(=O)[O-])cc1
- CD50 (Mus musculus [1]): 0.8 mg/kg

SMILES: Br.C[n+]1c(COc2ccc(/C=N/NC3=NCCN3)cc2)cn2ccccc21.[Br-]
- CD50 (Mus musculus [2]): 0.8 mg/kg
- CD50 (Mus musculus [3]): 6.6 mg/kg

SMILES: C[n+]1c(-c2ccc(/C=C/C=N/NC(=N)N)cc2)cn2ccccc21.Cc1ccc(S(=O)(=O)O)cc1.Cc1ccc(S(=O)(=O)[O-])cc1
- CD50 (Mus musculus [4]): 0.06 mg/kg
- CD50 (Mus musculus [5]): 6.6 mg/kg

SMILES: Br.C[n+]1c(-c2ccc(/C=N/NC3=NCCN3)cc2)cn2ccccc21.[Br-]
- CD50 (Mus musculus [6]): 0.8 mg/kg
- CD50 (Mus musculus [7]): 13 mg/kg
- IC50 [8]: 0.9 µg/mL
- IC50 [9]: 0.8 µg/mL

SMILES: Br.Cc1ccc2n(c1)cc(/C=C/c1ccc(/C=N/NC3=NCCCN3)cc1)[n+]2C.[Br-]
- CD50 (Mus musculus [10]): 1.6 mg/kg

SMILES: Br.CC/N=C(\NCC)N/N=C/c1ccc(-c2cn3ccccc3[n+]2C)cc1.[Br-]
- CD50 (Mus musculus [6]): 1.6 mg/kg
- CD50 (Mus musculus [11]): 53 mg/kg

SMILES: Br.Cc1cccc2n1cc(/C=C/c1ccc(/C=N/NC3=NCCCN3)cc1)[n+]2C.[Br-]
- CD50 (Mus musculus [12]): 0.4 mg/kg

SMILES: Br.CNC(=N)N/N=C/c1ccc(-c2cn3ccccc3[n+]2C)cc1.[Br-]
- IC50 [8]: 0.7 µg/mL
- IC50 [9]: 0.5 µg/mL
- CD50 (Mus musculus [10]): 0.8 mg/kg

SMILES: Br.Cn1cc[n+](C)c1/C=C/c1ccc(/C=N/NC2=NCCCN2)cc1.[Br-]
- CD50 (Mus musculus [5]): 6.6 mg/kg
- CD50 (Mus musculus [13]): 0.8 mg/kg

SMILES: Br.Cc1cccc2n1cc(COc1ccc(/C=N/NC(=N)N)cc1)[n+]2C.[Br-]
- CD50 (Mus musculus [14]): 13 mg/kg
- CD50 (Mus musculus [15]): 0.8 mg/kg

SMILES: Br.CCNC(=N)N/N=C/c1ccc(/C=C/c2cn3ccccc3[n+]2C)cc1.[Br-]
- CD50 (Mus musculus [16]): 0.1 mg/kg

SMILES: Br.CCNC(=N)N/N=C/c1ccc(OCc2n(C)c3ccccc3[n+]2C)cc1.[Br-]
- CD50 (Mus musculus [2]): 1.6 mg/kg

SMILES: Br.Cc1cccc2n1cc(COc1ccc(/C=N/NC(=N)NO)cc1)[n+]2C.[Br-]
- CD50 (Mus musculus [1]): 0.8 mg/kg
- CD50 (Mus musculus [17]): 13 mg/kg

SMILES: CCCCSc1ccc2n(c1)cc(-c1ccc(/C=N/NC(=N)N3CCCC3)cc1)[n+]2C.Cc1ccc(S(=O)(=O)O)cc1.Cc1ccc(S(=O)(=O)[O-])cc1
- CD50 (Mus musculus [18]): 3.3 mg/kg
- CD50 (Mus musculus [19]): 212 mg/kg

SMILES: Br.CC/N=C(\NCC)N/N=C/c1ccc(C[n+]2cn(C)c3ccccc32)cc1.[Br-]
- CD50 (Mus musculus [20]): 424 mg/kg
- CD50 (Mus musculus [21]): 13 mg/kg

SMILES: CC(=O)Nc1ccc2n(c1)cc(-c1ccc(/C=N/NC(=N)N)cc1)[n+]2C.Cc1ccc(S(=O)(=O)O)cc1.Cc1ccc(S(=O)(=O)[O-])cc1
- CD50 (Mus musculus [22]): 0.4 mg/kg
- IC50 [23]: 1.5 µg/mL
- IC50 [24]: > 10 µg/mL

SMILES: Cc1ccc(S(=O)(=O)O)cc1.Cc1ccc(S(=O)(=O)[O-])cc1.Cc1ccn2cc(-c3ccc(/C=N/NC(=N)N)cc3)[n+](C)c2c1
- CD50 (Mus musculus [25]): 1.6 mg/kg
- IC50 [9]: 1 µg/mL

SMILES: C[n+]1ccc(COc2ccc(/C=N/NC(=N)N3CCCC3)cc2)cc1.Cc1ccc(S(=O)(=O)O)cc1.Cc1ccc(S(=O)(=O)[O-])cc1
- CD50 (Mus musculus [26]): 424 mg/kg
- CD50 (Mus musculus [27]): 0.8 mg/kg
- IC50 [23]: 9.3 µg/mL
- IC50 [24]: 13.6 µg/mL

SMILES: Cc1ccc(S(=O)(=O)O)cc1.Cc1ccc(S(=O)(=O)[O-])cc1.Cc1ccc2n(c1)cc(-c1ccc(/C=C/C=N/NC(=N)N)cc1)[n+]2C
- CD50 (Mus musculus [28]): 424 mg/kg
- CD50 (Mus musculus [29]): 106 mg/kg

SMILES: Br.C[n+]1cccc(COc2ccc(/C=N/NC(=N)N3CCCC3)cc2)c1.[Br-]
- CD50 (Mus musculus [26]): 26 mg/kg
- CD50 (Mus musculus [27]): 0.8 mg/kg
- IC50 [23]: 0.3 µg/mL
- IC50 [24]: 0.8 µg/mL

SMILES: Br.Cc1ccn2cc(-c3ccc(/C=N/NC(=N)N4CCCC4)cc3)[n+](C)c2c1.[Br-]
- CD50 (Mus musculus [30]): 13 mg/kg
- CD50 (Mus musculus [31]): 0.1 mg/kg

SMILES: Br.C[n+]1c(COc2ccc(/C=N/NC(=N)N3CCCC3)cc2)cn2ccccc21.[Br-]
- CD50 (Mus musculus [30]): 26 mg/kg
- CD50 (Mus musculus [32]): 0.8 mg/kg
